According to ChEMBL document CHEMBL5223184, “Structure-Based Design of Glycosylated Oxytocin Analogues with Improved Selectivity and Antinociceptive Activity” (ACS Med Chem Lett, 2023):
Calls of active or inactive are those of the source. Bridge positions count the residues as written; N and C are the ends. Square brackets hold non-standard residues; d marks the D form. Peptide text beside a SMILES is read from it. * marks the point of attachment. X1 = OC[C@H]1O[C@@H](O[C@H]2[C@H](O)[C@@H](O)[C@H](*)O[C@@H]2CO)[C@H](O)[C@@H](O)[C@H]1O; βGlc = OC[C@H]1O[C@@H](*)[C@H](O)[C@@H](O)[C@@H]1O; Dap = NC[C@H](N)C(=O)O; Aib = CC(C)(N)C(=O)O

Key:
Oxytocin receptor = target: T1, Oxytocin receptor (Homo sapiens, UniProt P30559); experiment: Activation of human 3X-HA N-tagged OTR expressed in CHO-K1 cells incubated for 10 mins by cell Western assay; format: cell-based
T1 sequence (P30559 whole entry): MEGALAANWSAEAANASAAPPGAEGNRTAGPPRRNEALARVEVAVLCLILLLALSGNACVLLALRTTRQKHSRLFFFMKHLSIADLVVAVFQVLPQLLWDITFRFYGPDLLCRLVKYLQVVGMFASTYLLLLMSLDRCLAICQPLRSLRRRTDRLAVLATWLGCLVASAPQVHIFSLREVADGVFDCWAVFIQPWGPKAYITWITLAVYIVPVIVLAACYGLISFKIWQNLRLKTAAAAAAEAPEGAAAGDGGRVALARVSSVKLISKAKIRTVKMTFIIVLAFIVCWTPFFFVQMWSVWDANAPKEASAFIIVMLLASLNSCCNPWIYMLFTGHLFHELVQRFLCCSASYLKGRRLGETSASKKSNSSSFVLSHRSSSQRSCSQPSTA
Outline: (§1)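 In-cell Western read-out of ERK MAPK activation in CHO cells expressing the human receptor (OTR, AVP1a or AVP1b). Potency reported as mean ± SEM of N = 3 independent experiments.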

Vasopressin V1a receptor = Vasopressin V1a receptor (Homo sapiens, UniProt P37288); experiment: Activation of human 3X-HA N-tagged AVP1a expressed in CHO-K1 cells incubated for 10 mins by cell Western assay; format: cell-based; outline: as §1
Sequence of Vasopressin V1a receptor (P37288 whole entry): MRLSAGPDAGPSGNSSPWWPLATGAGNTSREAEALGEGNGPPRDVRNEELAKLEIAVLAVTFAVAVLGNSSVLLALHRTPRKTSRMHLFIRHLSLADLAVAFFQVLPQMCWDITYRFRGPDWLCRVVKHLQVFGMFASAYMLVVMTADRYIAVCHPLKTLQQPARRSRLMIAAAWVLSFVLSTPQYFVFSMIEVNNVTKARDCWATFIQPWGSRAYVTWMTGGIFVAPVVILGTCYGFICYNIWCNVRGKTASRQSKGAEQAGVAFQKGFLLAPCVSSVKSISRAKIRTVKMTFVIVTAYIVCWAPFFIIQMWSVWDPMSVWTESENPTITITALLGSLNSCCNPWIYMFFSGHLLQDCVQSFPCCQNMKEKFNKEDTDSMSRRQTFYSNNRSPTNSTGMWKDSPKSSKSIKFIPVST

Vasopressin V1b receptor = target: T2, Vasopressin V1b receptor (Homo sapiens, UniProt P47901); experiment: Activation of human 3X-HA N-tagged AVP1b expressed in CHO-K1 cells incubated for 10 mins by cell Western assay; format: cell-based; outline: as §1
T2 sequence (P47901 whole entry): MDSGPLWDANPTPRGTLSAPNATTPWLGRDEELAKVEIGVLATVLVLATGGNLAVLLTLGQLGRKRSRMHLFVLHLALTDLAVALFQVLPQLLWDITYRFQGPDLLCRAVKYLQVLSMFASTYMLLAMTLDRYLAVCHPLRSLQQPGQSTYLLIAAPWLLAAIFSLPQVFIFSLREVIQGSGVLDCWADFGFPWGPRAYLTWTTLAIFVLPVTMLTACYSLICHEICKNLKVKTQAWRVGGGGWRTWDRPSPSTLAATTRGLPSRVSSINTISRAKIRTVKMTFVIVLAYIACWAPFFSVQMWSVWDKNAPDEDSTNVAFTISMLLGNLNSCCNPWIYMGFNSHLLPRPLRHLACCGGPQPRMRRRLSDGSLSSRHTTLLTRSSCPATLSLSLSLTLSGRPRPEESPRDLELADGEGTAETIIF

Mus musculus = experiment: Antinociceptive activity against CD-1 mouse assessed as pain relief at 10 mg/kg, iv measured after 2 hrs by tail flick test; format: functional, organism-based
Outline: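 Male CD-1 mice dosed at 10 mg/kg by intravenous injection into the tail vein. Vehicle, oxytocin and morphine groups run alongside. Tail flick in 52 °C water with a 10 s cutoff. Mean ± SEM, N = 5 mice/group.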

Row | SMILES | EC50 (Oxytocin receptor) [nM] | EC50 (Vasopressin V1a receptor) | EC50 (Vasopressin V1b receptor) | Activity (Mus musculus) | EC50 (Oxytocin receptor; cho-k1) [nM]
1 | CC[C@H](C)[C@@H]1NC(=O)[C@H](Cc2ccc(O)cc2)NC(=O)[C@@H](N)CCC(=O)NC[C@@H](C(=O)N2CCC[C@H]2C(=O)N[C@@H](CC(C)C)C(=O)N[C@@H](CO[C@@H]2O[C@H](CO)[C@@H](O)[C@H](O)[C@H]2O)C(N)=O)NC(=O)[C@H](CC(N)=O)NC(=O)[C@H](CCC(N)=O)NC1=O (H-EYIQN[Dap]PLS(βGlc)-NH2; lactam 1-6) | 0.73 | Not Active | Not Active | – | –
2 | CC[C@H](C)[C@@H]1NC(=O)[C@H](Cc2ccc(O)cc2)NC(=O)[C@@H](N)CCC(=O)NC[C@@H](C(=O)N2CCC[C@H]2C(=O)NC(C)(C)C(=O)NCC(=O)N[C@@H](CO[C@@H]2O[C@H](CO)[C@@H](O)[C@H](O)[C@H]2O)C(N)=O)NC(=O)[C@H](CC(N)=O)NC(=O)[C@H](CCC(N)=O)NC1=O | 0.06 | Not Active | Not Active | Active | –
3 | CN1CC[C@]23c4c5ccc(O)c4O[C@H]2[C@@H](O)C=C[C@H]3[C@H]1C5 | – | – | – | Active | –
4 | CC[C@H](C)[C@@H]1NC(=O)[C@H](Cc2ccc(O)cc2)NC(=O)[C@@H](N)CC(=O)NC[C@@H](C(=O)N2CCC[C@H]2C(=O)NC(C)(C)C(=O)N[C@H](CO[C@@H]2O[C@H](CO)[C@@H](O)[C@H](O)[C@H]2O)C(N)=O)NC(=O)[C@H](CC(N)=O)NC(=O)[C@H](CCC(N)=O)NC1=O | – | Not Active | Not Active | – | 0.28
5 | CC[C@H](C)[C@@H]1NC(=O)[C@H](Cc2ccc(O)cc2)NC(=O)[C@@H](N)CC(=O)NC[C@@H](C(=O)N2CCC[C@H]2C(=O)N[C@@H](CC(C)C)C(=O)NCC(=O)N[C@@H](CO[C@@H]2O[C@H](CO)[C@@H](O[C@@H]3O[C@H](CO)[C@H](O)[C@H](O)[C@H]3O)[C@H](O)[C@H]2O)C(N)=O)NC(=O)[C@H](CC(N)=O)NC(=O)[C@H](CCC(N)=O)NC1=O (H-DYIQN[Dap]PLGS(X1)-NH2; lactam 1-6) | 160 | Not Active | Not Active | – | –
6 | CC[C@H](C)[C@@H]1NC(=O)[C@H](Cc2ccc(O)cc2)NC(=O)[C@@H](N)CCC(=O)NC[C@@H](C(=O)N2CCC[C@H]2C(=O)NC(C)(C)C(=O)N[C@@H](CO[C@@H]2O[C@H](CO)[C@@H](O)[C@H](O)[C@H]2O)C(N)=O)NC(=O)[C@H](CC(N)=O)NC(=O)[C@H](CCC(N)=O)NC1=O (H-EYIQN[Dap]P[Aib]S(βGlc)-NH2; lactam 1-6) | 220 | Not Active | Not Active | – | –
7 | CC[C@H](C)[C@@H]1NC(=O)[C@H](Cc2ccc(O)cc2)NC(=O)[C@@H](N)CC(=O)NC[C@@H](C(=O)N2CCC[C@H]2C(=O)N[C@@H](CC(C)C)C(=O)NCC(N)=O)NC(=O)[C@H](CC(N)=O)NC(=O)[C@H](CCC(N)=O)NC1=O (H-DYIQN[Dap]PLG-NH2; lactam 1-6) | – | Not Active | Not Active | Active | –
8 | CC[C@H](C)[C@@H]1NC(=O)[C@H](Cc2ccc(O)cc2)NC(=O)[C@@H](N)CSSC[C@@H](C(=O)N2CCC[C@H]2C(=O)N[C@@H](CC(C)C)C(=O)NCC(N)=O)NC(=O)[C@H](CC(N)=O)NC(=O)[C@H](CCC(N)=O)NC1=O | – | – | – | inactive | –
9 | CC[C@H](C)[C@@H]1NC(=O)[C@H](Cc2ccc(O)cc2)NC(=O)[C@@H](N)CC(=O)NC[C@@H](C(=O)N2CCC[C@H]2C(=O)N[C@@H](CC(C)C)C(=O)N[C@@H](CO[C@@H]2O[C@H](CO)[C@@H](O[C@@H]3O[C@H](CO)[C@H](O)[C@H](O)[C@H]3O)[C@H](O)[C@H]2O)C(N)=O)NC(=O)[C@H](CC(N)=O)NC(=O)[C@H](CCC(N)=O)NC1=O (H-DYIQN[Dap]PLS(X1)-NH2; lactam 1-6) | 0.54 | Not Active | Not Active | – | –
10 | CC[C@H](C)[C@@H]1NC(=O)[C@H](Cc2ccc(O)cc2)NC(=O)[C@@H](N)CCC(=O)NC[C@@H](C(=O)N2CCC[C@H]2C(=O)N[C@@H](CC(C)C)C(=O)NCC(N)=O)NC(=O)[C@H](CC(N)=O)NC(=O)[C@H](CCC(N)=O)NC1=O (H-EYIQN[Dap]PLG-NH2; lactam 1-6) | – | Not Active | Not Active | – | –
